Laboratory results reported in ChEMBL document CHEMBL3425488, “Novel histone deacetylase inhibitors induce growth arrest, apoptosis, and differentiation in sarcoma cancer stem cells” (J Med Chem, 2015).
The source made the active and inactive calls. No cut-off for these calls is given here.

What was measured:
Histone deacetylase 2 = Histone deacetylase 2 (Homo sapiens, UniProt Q92769); assay: Inhibition of recombinant HDAC2 (unknown origin) by homogeneous fluorescence release assay
Histone deacetylase 3 = Histone deacetylase 3 (Homo sapiens, UniProt O15379); assay: Inhibition of recombinant HDAC3 (unknown origin) by homogeneous fluorescence release assay
Histone deacetylase 3, sequence (O15379 whole entry): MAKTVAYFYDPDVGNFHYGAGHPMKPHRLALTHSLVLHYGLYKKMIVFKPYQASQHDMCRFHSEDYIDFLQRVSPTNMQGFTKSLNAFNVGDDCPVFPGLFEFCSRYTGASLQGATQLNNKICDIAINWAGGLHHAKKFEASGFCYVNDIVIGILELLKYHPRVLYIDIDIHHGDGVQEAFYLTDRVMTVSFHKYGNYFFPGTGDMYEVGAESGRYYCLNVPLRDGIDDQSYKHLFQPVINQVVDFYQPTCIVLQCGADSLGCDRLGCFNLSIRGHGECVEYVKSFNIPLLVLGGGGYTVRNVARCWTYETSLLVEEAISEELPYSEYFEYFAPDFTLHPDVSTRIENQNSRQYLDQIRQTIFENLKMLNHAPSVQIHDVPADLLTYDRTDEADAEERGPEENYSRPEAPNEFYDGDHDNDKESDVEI

Histone deacetylase 4 = Histone deacetylase 4 (Homo sapiens, UniProt P56524); assay: Inhibition of recombinant HDAC4 (unknown origin) by homogeneous fluorescence release assay
Histone deacetylase 4, sequence (P56524 whole entry, canonical isoform): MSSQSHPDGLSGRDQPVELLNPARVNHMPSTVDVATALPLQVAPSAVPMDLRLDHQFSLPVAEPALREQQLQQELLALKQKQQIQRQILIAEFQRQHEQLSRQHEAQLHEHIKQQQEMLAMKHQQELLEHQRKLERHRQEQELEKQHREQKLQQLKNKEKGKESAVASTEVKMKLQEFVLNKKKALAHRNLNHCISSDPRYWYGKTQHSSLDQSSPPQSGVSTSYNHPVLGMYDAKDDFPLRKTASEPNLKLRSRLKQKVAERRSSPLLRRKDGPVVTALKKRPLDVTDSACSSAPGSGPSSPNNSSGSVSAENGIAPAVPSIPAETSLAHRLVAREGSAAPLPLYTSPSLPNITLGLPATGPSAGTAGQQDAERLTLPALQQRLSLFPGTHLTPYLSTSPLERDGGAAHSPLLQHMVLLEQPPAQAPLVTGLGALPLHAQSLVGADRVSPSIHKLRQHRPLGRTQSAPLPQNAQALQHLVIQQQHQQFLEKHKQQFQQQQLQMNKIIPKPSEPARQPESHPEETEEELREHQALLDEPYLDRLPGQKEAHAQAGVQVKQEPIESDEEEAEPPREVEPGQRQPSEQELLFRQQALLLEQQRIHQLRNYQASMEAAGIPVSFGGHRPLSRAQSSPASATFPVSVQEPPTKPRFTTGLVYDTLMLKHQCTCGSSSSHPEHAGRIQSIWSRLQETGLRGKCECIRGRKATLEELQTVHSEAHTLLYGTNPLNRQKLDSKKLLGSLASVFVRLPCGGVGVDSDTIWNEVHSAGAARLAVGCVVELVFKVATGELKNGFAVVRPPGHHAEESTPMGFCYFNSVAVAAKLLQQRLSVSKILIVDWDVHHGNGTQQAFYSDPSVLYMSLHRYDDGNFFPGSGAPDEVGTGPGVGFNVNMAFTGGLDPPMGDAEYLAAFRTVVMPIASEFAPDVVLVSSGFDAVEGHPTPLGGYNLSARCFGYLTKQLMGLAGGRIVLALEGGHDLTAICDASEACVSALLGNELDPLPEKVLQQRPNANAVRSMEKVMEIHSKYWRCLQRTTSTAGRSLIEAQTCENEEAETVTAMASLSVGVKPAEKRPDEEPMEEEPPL
In short: (§1)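 Isoform enzyme assay run in 10-dose IC50 mode. Compounds were serially diluted 3-fold starting from 50 μM solutions.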

Histone deacetylase 5 = Histone deacetylase 5 (Homo sapiens, UniProt Q9UQL6); assay: Inhibition of recombinant HDAC5 (unknown origin) by homogeneous fluorescence release assay
Histone deacetylase 5, sequence (Q9UQL6 whole entry, canonical isoform): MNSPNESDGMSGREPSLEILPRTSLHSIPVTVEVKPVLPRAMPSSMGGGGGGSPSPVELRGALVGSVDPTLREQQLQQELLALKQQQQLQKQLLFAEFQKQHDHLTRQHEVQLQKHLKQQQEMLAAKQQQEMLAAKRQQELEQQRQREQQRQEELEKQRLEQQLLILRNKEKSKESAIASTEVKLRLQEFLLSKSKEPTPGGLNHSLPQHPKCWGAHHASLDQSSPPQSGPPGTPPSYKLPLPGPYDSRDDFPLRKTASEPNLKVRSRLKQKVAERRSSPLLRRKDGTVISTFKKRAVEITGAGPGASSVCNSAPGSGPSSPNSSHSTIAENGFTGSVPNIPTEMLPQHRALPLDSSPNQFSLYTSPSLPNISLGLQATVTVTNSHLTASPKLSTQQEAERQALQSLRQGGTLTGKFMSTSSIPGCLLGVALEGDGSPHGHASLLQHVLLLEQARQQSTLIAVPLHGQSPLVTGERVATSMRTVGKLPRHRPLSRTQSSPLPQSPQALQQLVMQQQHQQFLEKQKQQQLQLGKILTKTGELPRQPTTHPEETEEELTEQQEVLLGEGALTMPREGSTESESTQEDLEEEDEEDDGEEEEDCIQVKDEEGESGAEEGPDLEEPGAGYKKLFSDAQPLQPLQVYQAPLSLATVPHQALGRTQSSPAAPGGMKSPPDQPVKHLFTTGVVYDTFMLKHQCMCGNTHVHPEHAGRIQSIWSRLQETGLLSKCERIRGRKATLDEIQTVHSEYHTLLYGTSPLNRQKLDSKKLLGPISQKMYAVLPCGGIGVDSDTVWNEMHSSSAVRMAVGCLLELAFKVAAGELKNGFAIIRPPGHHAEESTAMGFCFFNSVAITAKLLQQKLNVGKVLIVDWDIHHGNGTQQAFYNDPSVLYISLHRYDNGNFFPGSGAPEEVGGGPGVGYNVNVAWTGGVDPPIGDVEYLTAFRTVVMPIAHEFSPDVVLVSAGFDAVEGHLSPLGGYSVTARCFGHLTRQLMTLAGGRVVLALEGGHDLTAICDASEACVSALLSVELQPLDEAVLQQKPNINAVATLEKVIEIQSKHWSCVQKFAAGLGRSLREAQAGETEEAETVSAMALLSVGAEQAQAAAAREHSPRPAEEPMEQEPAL
In short: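 Recombinant HDAC isoform panel (HDAC1−11), tested in 10-dose IC50 mode with 3-fold serial dilution starting from 50 μM solutions.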

Histone deacetylase 8 = biological target: T1, Histone deacetylase 8 (Homo sapiens, UniProt Q9BY41); assay: Inhibition of recombinant HDAC8 (unknown origin) by homogeneous fluorescence release assay
T1 sequence (Q9BY41 whole entry): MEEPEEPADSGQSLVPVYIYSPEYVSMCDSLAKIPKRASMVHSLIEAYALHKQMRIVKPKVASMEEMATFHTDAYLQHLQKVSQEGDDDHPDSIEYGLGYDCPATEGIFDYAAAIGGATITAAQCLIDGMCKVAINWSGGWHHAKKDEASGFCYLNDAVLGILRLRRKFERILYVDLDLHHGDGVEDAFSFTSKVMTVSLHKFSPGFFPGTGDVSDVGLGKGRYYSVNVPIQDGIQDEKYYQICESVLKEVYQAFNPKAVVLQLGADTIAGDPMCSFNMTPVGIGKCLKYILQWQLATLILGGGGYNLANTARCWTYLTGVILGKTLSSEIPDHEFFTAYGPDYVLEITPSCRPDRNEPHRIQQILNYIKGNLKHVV

Histone deacetylase 9 = Histone deacetylase 9 (Homo sapiens, UniProt Q9UKV0); assay: Inhibition of recombinant HDAC9 (unknown origin) by homogeneous fluorescence release assay; in short: as §1
Histone deacetylase 9, sequence (Q9UKV0 whole entry): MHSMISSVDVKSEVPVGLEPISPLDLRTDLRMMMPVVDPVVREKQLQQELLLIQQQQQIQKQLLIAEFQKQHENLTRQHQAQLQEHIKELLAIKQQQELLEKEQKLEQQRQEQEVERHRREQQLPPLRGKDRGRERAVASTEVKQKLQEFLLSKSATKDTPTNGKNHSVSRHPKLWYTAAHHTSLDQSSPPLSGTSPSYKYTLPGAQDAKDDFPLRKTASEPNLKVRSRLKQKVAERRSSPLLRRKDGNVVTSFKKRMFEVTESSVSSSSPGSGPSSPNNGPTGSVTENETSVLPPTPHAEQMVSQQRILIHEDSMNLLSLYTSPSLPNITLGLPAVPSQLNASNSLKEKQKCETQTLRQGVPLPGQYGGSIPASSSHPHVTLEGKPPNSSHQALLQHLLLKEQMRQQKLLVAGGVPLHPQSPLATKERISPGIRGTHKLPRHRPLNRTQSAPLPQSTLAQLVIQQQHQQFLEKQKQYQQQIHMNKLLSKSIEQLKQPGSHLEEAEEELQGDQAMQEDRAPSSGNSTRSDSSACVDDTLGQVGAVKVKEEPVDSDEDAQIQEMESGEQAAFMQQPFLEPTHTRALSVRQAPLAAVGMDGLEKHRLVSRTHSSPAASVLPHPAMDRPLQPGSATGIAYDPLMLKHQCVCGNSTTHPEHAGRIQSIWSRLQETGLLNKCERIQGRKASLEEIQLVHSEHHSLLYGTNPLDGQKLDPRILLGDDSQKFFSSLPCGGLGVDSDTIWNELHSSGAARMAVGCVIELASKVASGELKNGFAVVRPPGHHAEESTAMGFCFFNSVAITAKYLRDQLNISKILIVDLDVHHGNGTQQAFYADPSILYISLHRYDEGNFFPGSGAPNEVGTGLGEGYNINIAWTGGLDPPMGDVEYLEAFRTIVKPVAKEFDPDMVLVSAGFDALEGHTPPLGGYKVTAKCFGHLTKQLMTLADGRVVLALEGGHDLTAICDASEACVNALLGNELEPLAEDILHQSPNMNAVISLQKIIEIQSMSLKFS

Histone deacetylase 11 = biological target: T2, Histone deacetylase 11 (Homo sapiens, UniProt Q96DB2); assay: Inhibition of recombinant HDAC11 (unknown origin) by homogeneous fluorescence release assay
T2 sequence (Q96DB2 whole entry): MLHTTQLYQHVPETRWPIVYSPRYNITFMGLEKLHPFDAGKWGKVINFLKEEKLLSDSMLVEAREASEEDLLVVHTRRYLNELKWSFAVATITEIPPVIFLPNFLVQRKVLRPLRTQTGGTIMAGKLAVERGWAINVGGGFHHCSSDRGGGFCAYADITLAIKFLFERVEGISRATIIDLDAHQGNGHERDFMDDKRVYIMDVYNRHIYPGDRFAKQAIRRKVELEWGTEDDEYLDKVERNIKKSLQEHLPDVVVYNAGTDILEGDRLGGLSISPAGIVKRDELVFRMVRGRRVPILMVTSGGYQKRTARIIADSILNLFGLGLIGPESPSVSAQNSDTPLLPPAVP

HOS [1] = assay: Cytotoxicity against HOS cells assessed as cell viability after 72 hrs by MTT assay; assay type: functional, cell-based; conditions: Homo sapiens
In short: (§2)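 Sarcosphere-derived CSC cultures exposed 72 h to concentrations from 100 μM down to 0.1 μM. Viability compared with DMSO-only treated cells. IC50 calculated by linear regression.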

MG-63 [2] = assay: Cytotoxicity against human MG63 cells assessed as cell viability after 72 hrs by MTT assay; assay type: functional, cell-based; in short: as §2
RD [3] = assay: Cytotoxicity against human RD cells assessed as cell viability after 72 hrs by MTT assay; assay type: functional, cell-based; in short: as §2
SK-ES1 [4] = assay: Cytotoxicity against human SK-ES-1 cells assessed as cell viability after 72 hrs by MTT assay; assay type: functional, cell-based; in short: as §2
A673 = assay: Cytotoxicity against human A673 cells assessed as cell viability after 72 hrs by MTT assay; assay type: functional, cell-based; in short: as §2
MG-63 [5] = assay: Antiproliferative activity against human MG63 cells after 24 to 72 hrs by […] dye exclusion assay; assay type: functional, cell-based
In short: (§3)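 Sarcosphere-derived CSCs, dissociated to single cells, plated at 50000/well in complete IMDM for adhesion. After 24 h, exposed to 0.5, 1 and 2 μM. Viable cells counted by dye exclusion at 24, 48 and 72 h. Growth inhibition is expressed relative to DMSO-treated controls. Three experiments in duplicate.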

A204 [6] = assay: Antiproliferative activity against human A204 cells after 24 to 72 hrs by […] dye exclusion assay; assay type: functional, cell-based; in short: as §3
HOS [7] = assay: Induction of apoptosis in HOS cells at 1 to 2 uM after 48 hrs by Hoechst 33258 staining-based fluorescence microscopic analysis; assay type: functional, cell-based; conditions: Homo sapiens
In short: (§4)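 Dissociated sarcospheres seeded on glass coverslips in complete IMDM and exposed to 0.5, 1 and 2 μM for 48 h; untreated cells as negative control. Fixed in methanol/acetic acid (3:1), then stained with 2.25 μg/mL Hoechst 33258 for 10 min at rt in the dark. Apoptotic-body nuclei counted over at least five fields (20× objective) and reported as percentage of cells.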

RD [8] = assay: Induction of apoptosis in human RD cells at 1 to 2 uM after 48 hrs by Hoechst 33258 staining-based fluorescence microscopic analysis; assay type: functional, cell-based; in short: as §4
SK-ES1 [9] = assay: Induction of apoptosis in human SK-ES-1 cells at 1 to 2 uM after 48 hrs by Hoechst 33258 staining-based fluorescence microscopic analysis; assay type: functional, cell-based; in short: as §4
A204 [10] = assay: Induction of apoptosis in human A204 cells at 1 to 2 uM after 48 hrs by Hoechst 33258 staining-based fluorescence microscopic analysis; assay type: functional, cell-based; in short: as §4
MG-63 [11] = assay: Induction of human MG63 cell differentiation assessed as increase in bone nodule formation at 0.025 to 0.5 uM after 14 days by Alizarin Red S staining-based spectrophotometric analysis relative to control; assay type: functional
In short: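 MG-63 sarcosphere-derived cells in mineralization medium (10 mM β-glycerophosphate, 10−8 M dexamethasone, ascorbic acid 2-phosphate) with continuous 0.025–0.5 μM exposure for 14 days. Fixed in 3.7% paraformaldehyde, then stained with 2% Alizarin Red S, pH 4.2, for 1 h. Dye eluted with 10% cetylpyridinium chloride and read at 570 nm. OD expressed relative to mineralization-medium control; triplicate.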

[12] = Cytotoxicity against human MG63 cells assessed as growth inhibition at 0.5 uM treated for 14 days measured on day 14 post last treatment by Alamar Blue assay; assay type: cell-based; conditions: mg-63, 336 h
In short: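 MG-63 sarcosphere-derived cells, 10000 seeded, grown in complete α-MEM to 70% confluence. Then kept in mineralization medium (10 mM β-glycerophosphate, 10−8 M dexamethasone, ascorbic acid 2-phosphate) with continuous compound exposure (0.025–0.5 μM) for 14 days. Viability then read by Alamar Blue.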

MG-63 [13] = assay: Induction of apoptosis in human MG63 cells at 0.5 to 2 uM after 48 hrs by Alexa Fluor 488 Annexin V/propidium iodide staining-based flow cytometric analysis; assay type: functional, cell-based
[14] = biological target: Histone deacetylase (Homo sapiens) (UniProt Q13547+O15379+Q9UBN7+Q92769+Q9UQL6+Q8WUI4+Q9BY41+Q96DB2+P56524+Q9UKV0+Q969S8); conditions: MG-63, 0.5 to 2 uM

Histone deacetylase 2, sequence (Q92769 whole entry): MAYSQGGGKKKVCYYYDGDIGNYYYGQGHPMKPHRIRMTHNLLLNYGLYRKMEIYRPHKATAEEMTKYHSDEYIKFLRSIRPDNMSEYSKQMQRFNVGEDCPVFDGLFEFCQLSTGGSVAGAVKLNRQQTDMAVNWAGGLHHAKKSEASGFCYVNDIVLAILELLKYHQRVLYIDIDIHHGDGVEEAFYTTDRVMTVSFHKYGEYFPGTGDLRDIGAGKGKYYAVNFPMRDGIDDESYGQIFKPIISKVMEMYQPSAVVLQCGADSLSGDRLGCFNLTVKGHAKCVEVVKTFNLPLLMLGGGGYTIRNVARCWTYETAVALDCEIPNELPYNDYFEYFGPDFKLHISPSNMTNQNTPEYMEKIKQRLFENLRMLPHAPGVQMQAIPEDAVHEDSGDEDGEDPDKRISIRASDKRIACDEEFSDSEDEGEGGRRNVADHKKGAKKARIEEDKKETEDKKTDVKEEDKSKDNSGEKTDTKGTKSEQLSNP

Row | Compound | IC50 (Histone deacetylase 4) [µM] | IC50 (Histone deacetylase 5) [µM] | IC50 (Histone deacetylase 9) [µM] | Activity (HOS [1]) | Activity (MG-63 [2]) | Activity (RD [3]) | Activity (SK-ES1 [4]) | Activity (A673) | Activity (MG-63 [5]) | Activity (A204 [6]) | Activity (HOS [7]) | Activity (RD [8]) | Activity (SK-ES1 [9]) | Activity (A204 [10]) | Activity (MG-63 [13]) | other results
1 | O=C(/C=C/c1ccc(NC(=O)C(Cc2ccccc2)c2ccccc2)cn1)NO (configuration not stated) | 11.7 | 9.37 | 10.6 | Dose-dependent effect | Dose-dependent effect | Dose-dependent effect | Dose-dependent effect | Dose-dependent effect | Dose-dependent effect | Dose-dependent effect | Active | Active | Active | inactive | Active | IC50 (Histone deacetylase 2): 1.77 µM; IC50 (Histone deacetylase 3): 0.08 µM; IC50 (Histone deacetylase 8): 0.61 µM; IC50 (Histone deacetylase 11): 10.2 µM; Activity (MG-63 [11]): inactive; Activity [12]: Toxic
2 | O=C(CCCCSc1nc(-c2ccc(-c3ccccc3)cc2)cc(=O)[nH]1)NO | > 50 | > 50 | > 50 | Dose-dependent effect | Dose-dependent effect | Dose-dependent effect | Dose-dependent effect | Dose-dependent effect | Dose-dependent effect | Dose-dependent effect | Active | Active | Active | Active | Active | inhibition [14]: Active
